pIC50: −log10 of the molar value.
Key:
[1] = system: CHO-MG; experiment: Inhibition of cell growth in CHO-MG cells in the presence of DFMO; type: functional, cell-based; details: Cricetulus griseus
Procedure, shortened: (§1)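 L1210 cells seeded at 5 × 10⁴ cells/mL with conjugate added at seeding; CHO/CHO-MG plated at 2 × 10³ cells/mL with conjugate added after overnight (24 h). 5 mM DFMO added together with conjugate; medium contains 2 mM aminoguanidine. After 48 h, growth read by MTT formazan absorbance at 540 nm. IC50 is 50% growth inhibition; mean of three determinations.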

[2] = molecular target: Phosphodiesterase 1 (Bos taurus, UniProt Q01061+P14100); experiment: Inhibition of bovine calmodulin-activated cAMP dependent phosphodiesterase; type: protein assay
Procedure, shortened: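 Crude bovine heart PDE preparation containing calmodulin and Ca²⁺ (0.2 milliunit). Incubated 20 min at 37 °C with 0.1 mM [8-³H]cAMP and graded drug concentrations in 30 mM Tris-HCl, 3 mM MgSO₄, 0.6 mM AMP. Stopped with ZnSO₄; Ba(OH)₂ precipitated AMP with BaSO₄; supernatant radioactivity counted. IC50 is the concentration giving 50% inhibition.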

[3] = system: CHO-MG; experiment: Cellular uptake in CHO-MG cells at 10 uM; type: ADME, cell-based, Cricetulus griseus; details: chinese hamster
Procedure, shortened: (§2)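 CHO (RPMI 1640, 10% FCS, 2 mM aminoguanidine) and CHO-MG (plus L-proline) cells seeded at 2 × 10⁵ cells/mL. Conjugate added 24 h after seeding and cells harvested 24 h later, then washed in cold 0.14 M NaCl and sonicated in 0.2 N HClO₄. Supernatant analysed by ion-pair reversed-phase HPLC (n-octanesulfonate), expressed as nmol/mg protein; mean ± SD of three determinations.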

[4] = system: CHO; experiment: Inhibition of cell growth in CHO cells in the presence of DFMO; type: functional, cell-based; details: Cricetulus griseus; procedure, shortened: as §1
[5] = system: L1210; experiment: Inhibition of cell growth in L1210 cells in the presence of DFMO; type: functional, cell-based; details: Mus musculus; procedure, shortened: as §1
[6] = system: CHO; experiment: Cellular uptake in CHO cells at 10 uM; type: ADME, cell-based, Cricetulus griseus; details: chinese hamster; procedure, shortened: as §2
[7] = system: CHO-MG; experiment: Selectivity for uptake in CHO cell line over CHO-MG cell line at 10 uM; type: functional, cell-based; details: Cricetulus griseus
Procedure, shortened: (§3)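 Ratio of intracellular conjugate level in CHO over CHO-MG cells. Both lines were exposed to conjugate 24 h after seeding at 2 × 10⁵ cells/mL, for 24 h with 2 mM aminoguanidine in the medium. Levels were measured by ion-pair HPLC of perchloric extracts and normalised to protein (nmol/mg).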

[8] = system: CHO-MG; experiment: Cellular uptake in CHO-MG cells at 50 uM; type: ADME, cell-based, Cricetulus griseus; details: chinese hamster; procedure, shortened: as §2
[9] = system: L1210; experiment: Intracellular level of conjugate in L1210 cells in the absence of DFMO at 50 uM; type: functional, cell-based; details: Mus musculus
Procedure, shortened: (§4)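 L1210 cells in RPMI 1640/10% FCS with 2 mM aminoguanidine, seeded at 4 × 10⁴ cells/mL. Conjugate, with or without 5 mM DFMO, added at seeding; cells cultured 48 h, washed in cold NaCl, and extracted with 0.2 N HClO₄. Conjugate and free putrescine, spermidine and spermine quantified by ion-pair HPLC (UV 254 nm, fluorescence ex 345/em 455 nm); normalised to protein. Student's t-test, p<0.05.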

[10] = system: L1210; experiment: Intracellular level of spermine in L1210 cells in the absence of DFMO at 50 uM; type: functional, cell-based; details: Mus musculus; procedure, shortened: as §4
[11] = system: L1210; experiment: Intracellular level of putrescine in L1210 cells in the presence of DFMO at 50 uM; type: functional, cell-based; details: Mus musculus; procedure, shortened: as §4
[12] = system: L1210; experiment: Intracellular level of spermidine in L1210 cells in the absence of DFMO at 50 uM; type: functional, cell-based; details: Mus musculus; procedure, shortened: as §4
[13] = system: L1210; experiment: Intracellular level of conjugate in L1210 cells in the presence of DFMO at 50 uM; type: functional, cell-based; details: Mus musculus; procedure, shortened: as §4
[14] = system: L1210; experiment: Intracellular level of putrescine in L1210 cells in the absence of DFMO at 50 uM; type: functional, cell-based; details: Mus musculus; procedure, shortened: as §4
[15] = system: CHO; experiment: Cellular uptake in CHO cells at 50 uM; type: ADME, cell-based, Cricetulus griseus; details: chinese hamster; procedure, shortened: as §2
[16] = Selectivity for uptake CHO cell line over CHO-MG cell line at 50 uM; type: functional, Cricetulus griseus; procedure, shortened: as §3
[17] = system: L1210; experiment: Intracellular level of spermidine in L1210 cells in the presence of DFMO at 50 uM; type: functional, cell-based; details: Mus musculus; procedure, shortened: as §4
[18] = system: L1210; experiment: Intracellular level of spermine in L1210 cells in the presence of DFMO at 50 uM; type: functional, cell-based; details: Mus musculus; procedure, shortened: as §4
[19] = system: L1210; experiment: Intracellular level of conjugate in L1210 cells in the presence of DFMO at 10 uM; type: functional, cell-based; details: Mus musculus; procedure, shortened: as §4
[20] = system: L1210; experiment: Intracellular level of spermidine in L1210 cells in the absence of DFMO at 10 uM; type: functional, cell-based; details: Mus musculus; procedure, shortened: as §4
[21] = system: L1210; experiment: Intracellular level of putrescine in L1210 cells in the presence of DFMO at 10 uM; type: functional, cell-based; details: Mus musculus; procedure, shortened: as §4
[22] = system: L1210; experiment: Intracellular level of spermine in L1210 cells in the presence of DFMO at 10 uM; type: functional, cell-based; details: Mus musculus; procedure, shortened: as §4
[23] = system: L1210; experiment: Intracellular level of spermine in L1210 cells in the absence of DFMO at 10 uM; type: functional, cell-based; details: Mus musculus; procedure, shortened: as §4
[24] = system: L1210; experiment: Intracellular level of conjugate in L1210 cells in the absence of DFMO at 10 uM; type: functional, cell-based; details: Mus musculus; procedure, shortened: as §4
[25] = system: L1210; experiment: Intracellular level of putrescine in L1210 cells in the absence of DFMO at 10 uM; type: functional, cell-based; details: Mus musculus; procedure, shortened: as §4
[26] = system: L1210; experiment: Intracellular level of spermidine in L1210 cells in the presence of DFMO at 10 uM; type: functional, cell-based; details: Mus musculus; procedure, shortened: as §4
[27] = system: CHO-MG; experiment: Cellular uptake in CHO-MG cells at 25 uM; type: ADME, cell-based, Cricetulus griseus; details: chinese hamster; procedure, shortened: as §2
[28] = Selectivity for uptake in CHO cell line over CHO-MG cell line at 25 uM; type: functional, Cricetulus griseus; procedure, shortened: as §3
[29] = system: CHO; experiment: Cellular uptake in CHO cells at 25 uM; type: ADME, cell-based, Cricetulus griseus; details: chinese hamster; procedure, shortened: as §2

| SMILES | IC50 [2] [µM] | pIC50 [5] | Drug uptake [8] [nmol/mg] | Drug uptake [15] [nmol/mg] | pIC50 [1] | Selectivity ratio [16] | Drug uptake [19] [nmol/mg] | Drug uptake [20] [nmol/mg] | Drug uptake [22] [nmol/mg] | Drug uptake [23] [nmol/mg] | Drug uptake [24] [nmol/mg] | Drug uptake [26] [nmol/mg] | further results |
| --- | --- | --- | --- | --- | --- | --- | --- | --- | --- | --- | --- | --- | --- |
| NCCCCNCCCN [SPERMIDINE] | > 500 |  |  |  | < 4.00 |  |  |  |  |  |  |  |  |
| CC1C[C@]2(C)C(NCCCO)=Nc3ccccc3[C@@H]2N(C)c2ccccc21 (some centres not stated) | > 500 |  |  |  |  |  |  |  |  |  |  |  |  |
| CN(c1ccccc1)C1c2ccccc2N=C(NCCCO)C1(C)C (configuration not stated) | > 500 |  |  |  |  |  |  |  |  |  |  |  |  |
| NCCCCNCCCNC1=Nc2ccccc2CC1 | > 500 | < 4.00 |  |  |  |  | 8.2 | 14.5 | 12.1 | 7.1 | 4.3 | 3.2 | Drug uptake [27]: 2.2 nmol/mg; Drug uptake [3]: 1.6 nmol/mg; Selectivity ratio [28]: 7; Drug uptake [29]: 15.4 nmol/mg; Drug uptake [6]: 11 nmol/mg; Ratio [7]: 6.9 |

Continued, in another order:

| IC50 [2] [µM] | pIC50 [5] | Drug uptake [8] [nmol/mg] | Drug uptake [15] [nmol/mg] | SMILES | pIC50 [1] | Selectivity ratio [16] | Drug uptake [19] [nmol/mg] | Drug uptake [20] [nmol/mg] | Drug uptake [22] [nmol/mg] | Drug uptake [23] [nmol/mg] | Drug uptake [24] [nmol/mg] | Drug uptake [26] [nmol/mg] | further results |
| --- | --- | --- | --- | --- | --- | --- | --- | --- | --- | --- | --- | --- | --- |
| 51 | 4.48 |  |  | CN(c1ccccc1)C1c2ccccc2N=C(NCCCCN)C1(C)C (configuration not stated) | 4.89 |  |  |  |  |  |  |  | Drug uptake [3]: 12 nmol/mg; pIC50 [4]: < 4.00; Drug uptake [6]: 13 nmol/mg; Ratio [7]: 1.1 |
| 373 |  | 5.9 | 5.3 | CNc1ccc(C2c3ccccc3N=C(NCCCCN)C2(C)C)cc1 (configuration not stated) |  | 0.9 |  |  |  |  |  |  | Drug uptake [9]: 0.6 nmol/mg; Drug uptake [10]: 8.6 nmol/mg; Drug uptake [11]: 1 nmol/mg; Drug uptake [12]: 20 nmol/mg; Drug uptake [13]: 0.33 nmol/mg; Drug uptake [14]: 1.9 nmol/mg; Drug uptake [17]: 1.8 nmol/mg; Drug uptake [18]: 6.6 nmol/mg |
| 64 |  | 1.7 | 1.2 | CNc1ccc(C2c3ccccc3N=C(NCCCNCCCCN)C2(C)C)cc1 (configuration not stated) |  | 0.7 |  |  |  |  |  |  | Drug uptake [9]: 0.77 nmol/mg; Drug uptake [10]: 9.2 nmol/mg; Drug uptake [11]: 0.08 nmol/mg; Drug uptake [12]: 15 nmol/mg; Drug uptake [13]: 0.62 nmol/mg; Drug uptake [14]: 1.1 nmol/mg; Drug uptake [17]: 2.4 nmol/mg; Drug uptake [18]: 8 nmol/mg |
| 8 | 5.64 | 3.2 | 3.3 | CN(c1ccccc1)C1c2ccccc2N=C(NCCCNCCCCNCCCN)C1(C)C (configuration not stated) |  | 1 | 2.6 | 16 | 7.6 | 9.5 | 1.8 | 0.6 | Drug uptake [21]: 0.02 nmol/mg; Drug uptake [25]: 0.41 nmol/mg |
| 23 | 5.51 |  |  | CNc1ccc(C2c3ccccc3N=C(NCCCNCCCCNCCCN)C2(C)C)cc1 (configuration not stated) | 4.64 |  | 0.74 | 17 | 7.8 | 9.4 | 0.54 | 0.66 | Drug uptake [27]: 0.81 nmol/mg; Selectivity ratio [28]: 0.9; pIC50 [4]: 4.96; Drug uptake [21]: 0.07 nmol/mg; Drug uptake [29]: 0.72 nmol/mg; Drug uptake [25]: 1.1 nmol/mg |

— ChEMBL document CHEMBL1148584, “Effect of polyamine homologation on the transport and biological properties of heterocyclic amidines” (J Med Chem, 2006)
